# Assay: Toxicity liver stage against HepG2, at 10uM
# Format: cell-based
# Parameters: test concentration 10 uM, cell line HepG2-A16-CD81EGFP
# Conditions: human, HepG2-A16-CD81EGFP cells; read-out: INHIBITION
# Outline: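 Uninfected HepG2-A16-CD81EGFP cells, 3 × 10^3 per well, 1536-well, plated on prespotted compound at 10 μM final, parasite-free screening media added to match infected plates; puromycin 10 μM positive, DMSO 0.5% negative; run in parallel with 48 h PbLuc assay at 37 °C, 5% CO2; viability by CellTiter-Glo luminescence, normalized to controls.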
row,Compound,cytotoxicity at 10 µM [%]
1,Cc1ccc(CNC2(Cc3cc(CC(C)C)on3)COC2)o1,-2.07
2,F[C@@H]1CN(CC2CC2)C[C@@H]1OCc1nc2ccccc2[nH]1,-1.34
3,CS(=O)(=O)N1CCN2C(=O)N(C3CCOCC3)C[C@H]2C1,5.76
4,O=C(COc1ccccc1F)NCC(O)(c1ccccc1)C1CC1 (configuration not stated),-3.68
5,COCC(=O)N1CC[C@@H]2O[C@@H](COCC3CCOCC3)CC[C@@H]21,0.718
6,COc1cc(N2CC[C@@H]3O[C@H](C(=O)NCC4CC4)C[C@@H]32)ncn1,10.7
7,CCCS(=O)(=O)N1CCC2(CC(C(=O)NCc3cccnc3)=NO2)C1 (configuration not stated),-4.51
8,COCC(=O)N1CCC2(CC(C(=O)NCc3cccnc3)=NO2)C1 (configuration not stated),-1.34
9,Fc1cccc(N2CCOC3(CCCN(c4nncs4)C3)C2)c1 (configuration not stated),4
10,O=c1ccc(-c2ccccc2F)nn1CN1CCCCCC1,5.76
11,CCOc1ccc(-n2ccc3nc(N4CCCC4)ncc3c2=O)cc1,-1.19
12,COc1ccc(-c2n[nH]cc2C2SCC(=O)Nc3[nH]ncc32)cc1 (configuration not stated),-1.33
13,CCN1C(=O)C2(CCOCC2)c2cc(NC(=O)c3ccco3)ccc21,-10.3
14,O=C1NC2(CCN(C(=O)Cc3ccsc3)CC2)CC1c1ccncc1 (configuration not stated),5.06
15,O=C(NCc1cccs1)c1[nH]nc2c1CS(=O)(=O)CC2,1.41
16,CCn1nccc1CNC(=O)C1CC1,-12.2
17,Cc1cccc(C(=O)N2CCCC(Cc3cncc4ccccc34)C2)n1 (configuration not stated),-19
18,O=C(CCC1CCCO1)N1CCc2nc(-c3cnccn3)nc(O)c2C1 (configuration not stated),-20.3
19,N#CCCCS(=O)(=O)NC(=O)c1cccc(Cl)c1F,-2.8
20,CC(C)c1ccc(OCCC(=O)NCCC(=O)N(C)C)cc1,-4.37
21,Cc1c(NC(=O)N(C)CCO)cccc1OC1CCCC1,-0.172

row,Compound,cytotoxicity at 10 µM [%]
1,CC(C)C1CCCN1C(=O)Nc1ccc(=O)n(C)c1 (configuration not stated),0.581
2,CNS(=O)(=O)c1ccccc1N1CCN(C(C)C(N)=O)CC1 (configuration not stated),4.87
3,N#Cc1csc(CNCCOc2ncccc2Cl)c1,8.01
4,O=C(NCC(F)(F)F)c1nnn(-c2ccccc2)c1C(F)(F)F,4.39
5,Cn1ncc(C(=O)OCC2CC(=O)N(c3ccccc3)C2)c1C(F)F (configuration not stated),1.93
6,Cc1cc(CN(C)C(=O)NCc2ccccn2)no1,1.62
7,O=C(NCc1cc(Cl)ccn1)NCc1ccco1,8.5
8,COc1cc(Cl)c(NCc2c(C)noc2C)cc1OC,8.77
9,CCC(=O)Nc1ccc2c(ccn2CCOC)c1,3.54
10,COCCn1ccc(NC(=O)Nc2ccccc2)n1,-0.0425
11,COCc1csc(NC(=O)NCc2ncccc2C)n1,-2.6
12,O[C@@H]1CCN(c2ccc3c(Cl)ccnc3c2F)C1,2.12
13,O=C(NCc1ccncc1)N1CCSCC1c1ccc(Cl)cc1 (configuration not stated),1.6
14,CSc1ccc(NC(=O)NCC(O)C2CC2)cc1F (configuration not stated),6.32
15,O=C(NCCc1cccs1)N1CCC[C@H]1CO,10.3
16,CC(C)NS(=O)(=O)c1ccccc1CNCc1cccc(O)c1,-7.19
17,CCC(c1ccccc1)N1CCN(C(=O)c2cc(C(N)=O)c[nH]2)CC1 (configuration not stated),2.96
18,CSc1ccc(CNc2ccccc2CN2CCC(O)CC2)cc1,-4.75
19,CCOc1cc(C(=O)N(C)C)ccc1NC(=O)c1ccsc1,-0.587
20,CC(C)n1cc2cc(NC(=O)CCS(C)(=O)=O)ccc2n1,-141
21,Cc1cc(N(Cc2ccon2)S(C)(=O)=O)ccc1Br,4.51

row,Compound,cytotoxicity at 10 µM [%]
1,CCCc1cc(NC(=O)c2cc(N3CCNC3=O)c(F)cc2F)n[nH]1,12.3
2,COc1cc(C)c(NC(=O)CCn2cccc2)cc1OC,1.61
3,CC(C)Cn1cc(NC(=O)N2CCOC(c3ccccc3)C2)cn1 (configuration not stated),7.59
4,Cc1cc(C(=O)NCCN2CCCCC2)nn1C(C)(C)C,-3
5,N#Cc1ccc(F)cc1Cn1cnc(C2CCC2)cc1=O,15.4
6,NC(=O)CN(C(=O)Cc1cccc(C(F)(F)F)c1)C1CCCC1,3.71
7,CN(Cc1ccccn1)C(=O)CC1CCOc2ccccc21 (configuration not stated),11.6
8,CCNC(=O)NC(=O)CNc1cccc(C(=O)c2ccccc2)c1,3.18
9,CCC(C)CNc1ccc2oc(COC)nc2c1 (configuration not stated),-22.4
10,O=C(NCc1nnc2n1CCC2)N(Cc1ccco1)C1CC1,-6.11
11,COCCn1nc(C(=O)N2CCCC2c2cccc(F)c2)ccc1=O (configuration not stated),-5.5
12,Cc1cn(CC(=O)NC2CCN(C(=O)C3CC3)CC2)c2ccccc12,-3.57
13,CCCS(=O)(=O)N1Cc2nccn2CC(Cn2cncn2)C1 (configuration not stated),-0.158
14,Cn1ccc(-c2cc(C(=O)N3CCC(C(N)=O)CC3)c3ccccn23)n1,-105
15,CC(C)Oc1cccc(-c2nc3c([nH]2)CCCNC3=O)c1,27.3
16,CN(Cc1cnccn1)C(=O)[C@@]12CNC[C@@H]1CN(Cc1ccccc1)C2,-2.59
17,CS(=O)(=O)N1CCc2[nH]cnc2C12CCN(C1CCOCC1)CC2,-4.52
18,CCOC(=O)CC1CCCCN1C(=O)c1cccc2ccnn12 (configuration not stated),-105
19,Cc1[nH]c2c(F)cccc2c1CC(=O)NCCCNc1cccnc1,1.56
20,CCC(CC)n1nc(C)cc1NC(=O)CC1CCOCC1,-2.17
21,CO[C@H]1CN(C(=O)c2ccc(-c3ccccc3)[nH]2)CC[C@H]1N,3.64

row,Compound,cytotoxicity at 10 µM [%]
1,COCC(=O)N1C[C@@H](CN2CCCN(C)CC2)[C@@H](CO)C1,-3.85
2,CCN1CCC(CNC(=O)C(c2ccccc2F)N(C)C)(N(C)C)CC1 (configuration not stated),-1.7
3,COc1cc(N(C)CCC(O)c2ccccc2)ncn1 (configuration not stated),-139
4,CCn1c(C)nnc1SCCNc1nc(C)ncc1S(C)(=O)=O,-4.19
5,Cn1ccnc1CN(CCO)C(=O)c1cnc2ccccc2c1,1.39
6,CCn1nc(C)c(NC(=O)CN(C)C(C)c2ccon2)c1C (configuration not stated),-147
7,OC1(c2cn(C3CCN(C4CCSC4)CC3)nn2)CCCC1 (configuration not stated),2.13
8,CCN1CC(C(=O)NCCOc2ccc3c(c2)OCO3)CC1=O (configuration not stated),-2.34
9,Cc1cc(NC(=O)CN2CCCC(Cn3nc(C)nc3C)C2)n(C)n1 (configuration not stated),-9.54
10,CC(C)Cc1noc(CN2CCN(c3nccs3)CC2)n1,0.607
11,Cc1cccc(-c2noc(CN3CCCC3Cn3cccn3)n2)c1 (configuration not stated),1.68
12,COCC1CC2(CCN(Cc3ccc(C)o3)CC2)CN1C(C)C (configuration not stated),-2.42
13,CNC(=O)c1cc2c(nc1N(C)C)CCN(S(=O)(=O)CC(C)C)CC2,-3.85
14,O=C(NCC1CC1)[C@@H]1CCO[C@@H]2CCN(Cc3ccco3)C[C@H]21,-4.93
15,O=C(C1CCOC1)N1C[C@H]2CN(Cc3ccncc3)C(=O)[C@H]2C1 (some centres not stated),-105
16,Cc1cccc(CN2CCCn3c(nnc3Cn3cccn3)C2)n1,-0.124
17,CC(C)C(=O)N1CC[C@H]2N(C)CC[C@@]2(C(=O)Nc2cccnc2)CC1,-121
18,Cc1ccc2c(c1)C1(CCNCC1)CC2NC(C)C (configuration not stated),-9.73
19,O=C(c1c[nH]c(=O)c(Cl)c1)N1C[C@H]2CC[C@@H](C1)N(CC1CCC1)C2,-153
